Screening results: PubChem BioAssay, Broad Institute
A selection: hits, their analogues and other compounds. The true share with any hit is near 2.6%.
Vif inh – inhibitors of HIV Vif. HEK293T cells, Vif self-association by quenched fluorescence, imaging, 24 h. inhibition, % at 7.49 µM. 340,000 tested, 0.35% active. AID 602346; in the data active = inhibition above about 50%, passing the limit was not always enough; inconclusive = no clear call, values can overlap the other calls; inactive = below about 31%
esBAF inh – inhibitors of esBAF chromatin remodeling in mouse ES cells. Bmi1-luciferase knock-in reporter, 24 h; 100% = twice the neutral-well signal. reporter increase, % at 12.5 µM. 350,000 tested, 2% active. AID 602393; in the data active = activation above about 40%; inconclusive = no clear call, values can overlap the other calls;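 note: a rise in the Bmi1 reporter signal indicates esBAF inhibition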
MITF act – increases MITF-driven TRPM1 promoter luciferase signal; 300,000 tested, 0.75% active; activation, % at 12.5 µM; SK-MEL-5 TRPM1-promoter luciferase, 24 h; % of positive control, neutral wells = 0;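 active = mean activation of at least 80% with every replicate also reaching 80%; inconclusive = mean reaches 80% but some replicate falls short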
Wnt bcat act – activators of Wnt/beta-catenin signaling. 300,000 tested, 1.2% active. Wnt/beta-catenin reporter cell assay, activator, plate reader. activation, % at 9.35 µM; in the data active = activation above about 30%, passing the limit was not always enough; inconclusive = no clear call, values can overlap the other calls
XiGFP reactiv – X-chromosome reactivation activator. 360,000 tested, 0.055% active. XiGFP mouse fibroblasts, % GFP-positive cells imaging, 3 d; cells co-treated with 5-aza-dC sensitizer; scaled so ellipticine positive control = 100%. activation, % at 7.58 µM. AID 743238;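 active = mean normalized replicate activation at least 10% and every replicate at or above 10%; inconclusive = only one of the two criteria met; inactive = mean below 10% and not all replicates reach 10%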
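System: SV40-immortalized XiGFP fibroblast cells, line 68-5-11 / Incubation: 3-day compound exposure, then 15 min fixation at room temperature / Compound: single concentration per compound, delivered by pin transfer / Buffer or medium: DMEM plus 5-aza-dC sensitizer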
Numbers stand for hits; n = inactive; u = inconclusive; x = no result shown.

SMILES | Vif inh | esBAF inh | MITF act | Wnt bcat act | XiGFP reactiv
Cc1ccccc1-c1nc(-c2ccc(NC(=O)c3cccs3)cc2)no1 | n | 51 | n | n | x
COc1ccc(S(=O)(=O)Nc2ccc3c(c2)C(=O)N([C@H](C)CO)C[C@H](C)[C@H](CN(C)C(=O)Nc2c(C)noc2C)OCCCC[C@H](C)O3)cc1 | x | n | x | x | n
COc1ccc(NC(=O)c2coc3ccccc23)cc1OC | n | 83.0 | 111.5 | x | x
CNC[C@H]1Oc2ccc(NC(=O)C3CCCCC3)cc2CC(=O)N([C@@H](C)CO)C[C@H]1C | x | n | x | x | n
Cc1cccc2cc3c(N)c(C#N)sc3nc12 | n | n | x | n | x
COc1ccccc1NC(=O)c1ccc(-c2ccccc2[N+](=O)[O-])o1 | n | x | 94 | n | n
CC(C)NC(=O)N1CC2(C1)[C@H](c1ccccc1)[C@@H](CO)N2C(=O)C1CC1 | x | x | x | x | n
CC1CC1C(=O)OCC(=O)Nc1ccc(N=Nc2ccccc2)cc1 (stereo not drawn) | n | x | u | n | n
COc1ccc(S(=O)(=O)Nc2ccc3c(c2)C(=O)N([C@H](C)CO)C[C@H](C)[C@H](CN(C)C(=O)Nc2ccccc2)OCCCC[C@@H](C)O3)cc1 | x | n | x | x | n
O=C(C[C@H]1CC[C@@H](NC(=O)c2ccncc2)[C@@H](CO)O1)NCc1ccncn1 | x | x | x | x | n
O=C(Nc1ccncc1)c1cc2ccccc2cc1O | x | 53 | n | 47 | n
COc1cc(OC)cc(C(=O)Nc2cc(C)on2)c1 | n | n | n | n | n
COc1ccc(NC(=O)N[C@@H]2CC[C@@H](CCNC(=O)CCN3CCCCC3)O[C@@H]2CO)cc1 | x | n | x | x | n
O=S(=O)(c1ccc(OCc2nc3ccccc3s2)c(Cl)c1)N1CCOCC1 | n | 86 | n | x | x
C[C@@H]1CN([C@@H](C)CO)C(=O)c2cccc(NC(=O)Nc3ccccc3)c2O[C@H]1CN(C)Cc1ccc(C(=O)O)cc1 | x | n | x | x | n
CCOC(=O)C(Cc1c[nH]c2ccccc12)NC(=O)c1ccccc1Br (stereo not drawn) | n | 73.8 | x | n | n
O=C(OCc1nc2ccccc2s1)C1CCN(S(=O)(=O)c2cccs2)CC1 | x | 56.4 | n | 43.9 | x
Cc1ccc(SCC(=O)Nc2nccs2)cc1 | n | 24.0 | n | n | n
Cc1cc(C(=O)Nc2ccc(OCc3ccccc3)cc2)c(C)o1 | n | 44.0 | n | n | n
COc1cc(Cl)ccc1OCc1cc(C(=O)N(C)C2CCOC2)no1 (stereo not drawn) | n | 55.5 | n | n | n
Cc1ccc(S(=O)(=O)Nc2ccc3c(c2)C(=O)N([C@H](C)CO)C[C@H](C)[C@@H](CN(C)S(=O)(=O)c2ccc(C)cc2)OCCCC[C@H](C)O3)cc1 | x | n | x | x | n
CC(=O)c1ccc(OCc2cc(C(=O)N(C)C3CCOC3)no2)cc1 (stereo not drawn) | n | 61.2 | n | n | n
C(#CC1CCCCC1)c1ccc2c(c1)COc1c3ccccc3nn1-2 | n | u | x | 35 | n
CC(=O)Nc1cccc(NC(=O)c2ccc(Br)cc2)c1 | n | 42 | n | n | n
COc1cc(/C=N/NC(=O)c2cccnc2)ccc1OC(=O)c1ccc2c(c1)OCO2 | x | x | n | 46 | x
SMILES | Vif inh | esBAF inh | MITF act | Wnt bcat act | XiGFP reactiv
CCOC(=O)C/C(=N\Nc1ncnc2ccccc12)c1ccccc1 | n | 43 | n | n | n
CC1(C)CC2CC(C)(CN2Cc2cccc([N+](=O)[O-])c2)C1 (stereo not drawn) | 57 | n | x | n | n
O=C(N/N=C/c1ccc(OC2CSC2)cc1)c1ccccc1 | x | 67 | n | x | x
COc1cccc(NC(=O)N(C)C[C@@H]2Oc3cc(C#Cc4ccc(F)cc4)ccc3S(=O)(=O)N([C@@H](C)CO)C[C@H]2C)c1 | x | n | x | x | n
COc1ccc2c(ccc[n+]2[O-])c1 | n | n | n | n | n
Nc1ccccc1C(=O)NNC1=C(C(=O)C(F)(F)F)CCC1 | n | x | x | 68.5 | n
Cc1nc(SCc2ccc(OCCC(C)C)cc2)n[nH]1 | n | 45 | n | n | n
O=C(/C=C/c1ccc(O)c(O)c1)c1ccccc1O | n | x | n | 46.6 | n
O=C(/C=C/c1ccco1)NCCc1ccccc1 | n | 52 | n | 55 | n
OC(c1ccc(Cl)c(Cl)c1)c1ncc(-c2ccc(Cl)cc2)[nH]1 (stereo not drawn) | n | n | x | n | n
C/C(=N\NC(=O)c1cc(C)[nH]n1)c1cccs1 | n | n | n | 35 | n
CC(=O)Nc1c(O)nc(SCC(=O)Nc2cccc(C)c2)[nH]c1=O | n | n | n | x | x
CC(NC(=O)/C=C/c1ccc(Br)cc1)c1ccc(Cl)cc1 (stereo not drawn) | n | n | n | n | n
Cc1ccc(NC(=O)C2OCCc3ccccc32)cc1C (stereo not drawn) | n | 58 | n | n | n
CN(C)S(=O)(=O)c1cccc(NC(=O)c2cc3ccccc3o2)c1 | n | 50 | x | x | x
O=C(C[C@H]1C[C@H]2c3cc(NC(=O)NC4CCCC4)ccc3O[C@H]2[C@@H](CO)O1)NCc1ccncc1 | x | n | x | x | n
